In brackets after ≈: the same amount, converted by molar mass.
Tests used:
[1] = Solubility of the compound in Japanese pharmacopoeia second fluid at pH 6.8 at 10 mM after 12 hrs; type: physicochemical
How it was run: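 Solubility measured in Japanese Pharmacopoeia Second Fluid, pH 6.8.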

[2] = Solubility of the compound in Japanese pharmacopoeia first fluid at pH 1.2 at 10 mM after 12 hrs; type: physicochemical
How it was run: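 Solubility measured in Japanese Pharmacopoeia First Fluid, pH 1.2.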

[3] = Metabolic stability in human liver microsomes at 1 uM after 20 to 30 mins by LC/MS/MS analysis in presence of NADPH; type: ADME, Microsome; settings: read-out: Stability
How it was run: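 Metabolic stability read as percent remaining after incubation with human liver microsomes in vitro.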

[4] = 1-Octanol-phosphate buffered saline distribution coefficient, log D of the compound at pH 7.4 after 30 mins by shake flask method; type: physicochemical
How it was run: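 Log D measured as the partition between 1-octanol and phosphate buffered saline, pH 7.4.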

[5] = Bioavailability in monkey at 1 mg/kg, iv after 24 hrs by LC-MS/MS analysis; type: ADME, organism-based, Macaca mulatta; settings: rhesus monkey, in vivo
[6] = Cmax in monkey serum at 1 mg/kg, po by LC-MS/MS analysis; type: ADME, organism-based, Macaca mulatta; parameters: dose 1 mg/kg, route oral; settings: rhesus monkey
How it was run: (§1)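 Oral dosing of fasting monkeys (two animals) at 1.0 mg/kg, given as HCl salts. Plasma was sampled at 0.5, 1, 2, 4, 8 and 24 h for ex vivo anti-fXa inhibition (%) and for drug concentration. AUC, Cmax, C24 h and the Cmax/C24 h ratio were taken from the plasma concentrations.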

[7] = Drug level in monkey serum at 1 mg/kg, po at 24 hrs by LC-MS/MS analysis; type: ADME, organism-based, Macaca mulatta; parameters: dose 1 mg/kg, route oral; settings: rhesus monkey, read-out: Drug uptake; how it was run: as §1
[8] = AUC in monkey serum at 1 mg/kg, po by LC-MS/MS analysis; type: ADME, organism-based, Macaca mulatta; parameters: dose 1 mg/kg, route oral; settings: rhesus monkey; how it was run: as §1

Row | solubility at 12 h, 10000 µM [1] | solubility at 12 h, 10000 µM [2] | remaining at 1 µM [3] | logD at 0.5 h [4] | bioavailability [5] | Cmax [6] | concentration at 24 h [7] | AUC [8] | SMILES
1 | 1000 µg/mL (≈ 1980 µM) | 230 µg/mL (≈ 455 µM) | 97% | 0.14 |  |  |  |  | CCN1CCc2nc(C(=O)Nc3cc(C(=O)O)ccc3CNC(=O)c3ccc(Cl)s3)sc2C1
2 | 520 µg/mL (≈ 910 µM) | 65 µg/mL (≈ 114 µM) | 88% | 1.08 |  |  |  |  | CC(C)N1CCc2nc(C(=O)Nc3cc(C(=O)O)ccc3CCC(=O)Nc3ccc(Br)cc3)sc2C1
3 | 160 µg/mL (≈ 285 µM) | 450 µg/mL (≈ 801 µM) | 93% | 1.61 | 52% |  |  |  | CC(C)N1CCc2nc(C(=O)Nc3cc(C(=O)O)cc(Cl)c3CCC(=O)Nc3ccc(Cl)cc3)sc2C1
4 | 2.7 µg/mL (≈ 5.36 µM) | 140 µg/mL (≈ 278 µM) | 85% |  |  |  |  |  | CNC(=O)c1ccc(CNC(=O)c2ccc(Cl)s2)c(NC(=O)c2nc3c(s2)CN(C)CC3)c1
5 | 830 µg/mL (≈ 1570 µM) | 1000 µg/mL (≈ 1900 µM) | 100% | 0.66 |  |  |  |  | CC(C)N1CCc2nc(C(=O)Nc3c(CCC(=O)Nc4ccc(Cl)cc4)cccc3C(=O)O)sc2C1
6 | 1000 µg/mL (≈ 1760 µM) | 990 µg/mL (≈ 1740 µM) |  |  |  |  |  |  | CN1CCc2nc(C(=O)Nc3cc(C(=O)NS(C)(=O)=O)ccc3CNC(=O)c3ccc(Cl)s3)sc2C1
7 | > 850 µg/mL | 55 µg/mL (≈ 112 µM) | 71% | -0.29 |  |  |  |  | CN1CCc2nc(C(=O)Nc3cc(C(=O)O)ccc3CNC(=O)c3ccc(Cl)s3)sc2C1
8 |  |  |  |  |  | 50.5 ng/mL | 2 ng/mL | 221 ng·h/mL | CC(C)N1CCc2nc(C(=O)Nc3c(CNC(=O)c4ccc(Cl)s4)cccc3C(=O)O)sc2C1.Cl
9 | 41 µg/mL (≈ 79 µM) | 49 µg/mL (≈ 94.4 µM) | 96% | 0.57 | 51% |  |  |  | CC(C)N1CCc2nc(C(=O)Nc3cc(C(=O)O)ccc3CNC(=O)c3ccc(Cl)s3)sc2C1
10 | 11 µg/mL (≈ 20.2 µM) | 970 µg/mL (≈ 1780 µM) | 100% | 1.1 |  |  |  |  | CC(C)N1CCc2nc(C(=O)Nc3cc(C(=O)O)cc(F)c3CCC(=O)Nc3ccc(Cl)cc3)sc2C1
11 |  |  |  |  |  | 67.1 ng/mL | 7.1 ng/mL | 605 ng·h/mL | CC(C)N1CCc2nc(C(=O)Nc3cc(C(=O)O)ccc3CNC(=O)c3ccc(Cl)s3)sc2C1.Cl
12 | 1000 µg/mL (≈ 1820 µM) | 610 µg/mL (≈ 1110 µM) | 100% | 0.41 |  |  |  |  | COCC(C)N1CCc2nc(C(=O)Nc3cc(C(=O)O)ccc3CNC(=O)c3ccc(Cl)s3)sc2C1 (centres undefined)
13 | 1000 µg/mL (≈ 1930 µM) | 1000 µg/mL (≈ 1930 µM) | 96% | 0.28 |  |  |  |  | CC(C)N1CCc2nc(C(=O)Nc3c(CNC(=O)c4ccc(Cl)s4)cccc3C(=O)O)sc2C1
14 | > 800 µg/mL | 710 µg/mL (≈ 1450 µM) |  | -0.38 |  |  |  |  | CN1CCc2nc(C(=O)Nc3c(CNC(=O)c4ccc(Cl)s4)cccc3C(=O)O)sc2C1
15 |  |  |  |  |  | 32 ng/mL | 6.1 ng/mL | 448 ng·h/mL | CC(C)N1CCc2nc(C(=O)Nc3cc(C(=O)O)cc(F)c3CCC(=O)Nc3ccc(Cl)cc3)sc2C1.Cl
16 | 980 µg/mL (≈ 1890 µM) | 900 µg/mL (≈ 1740 µM) | 81% |  |  |  |  |  | CN1CCc2nc(C(=O)Nc3c(CNC(=O)c4ccc(Cl)s4)cccc3C(=O)N(C)C)sc2C1
17 |  |  |  |  |  | 67 ng/mL | 17 ng/mL | 724 ng·h/mL | CC(C)N1CCc2nc(C(=O)Nc3cc(C(=O)O)cc(Cl)c3CCC(=O)Nc3ccc(Cl)cc3)sc2C1.Cl
18 | 140 µg/mL (≈ 274 µM) | 980 µg/mL (≈ 1920 µM) | 94% | 0.27 |  |  |  |  | CC(C)N1CCc2nc(C(=O)Nc3cc(C(=O)O)ccc3CCC(=O)Nc3ccc(F)cc3)sc2C1
19 | 310 µg/mL (≈ 521 µM) | 700 µg/mL (≈ 1180 µM) | 77% | 1.64 |  |  |  |  | CC(C)N1CCc2nc(C(=O)Nc3cc(C(=O)O)cc(C(F)(F)F)c3CCC(=O)Nc3ccc(Cl)cc3)sc2C1
20 |  |  |  |  |  | 109 ng/mL |  | 285 ng·h/mL | CN1CCc2nc(C(=O)Nc3c(CNC(=O)c4ccc(Cl)s4)cccc3C(N)=O)sc2C1.Cl
21 | 950 µg/mL (≈ 1990 µM) | 2 µg/mL (≈ 4.18 µM) | 82% | 0.02 |  |  |  |  | O=C(O)c1ccc(CNC(=O)c2ccc(Cl)s2)c(NC(=O)c2nc3c(s2)COCC3)c1
22 | 130 µg/mL (≈ 222 µM) | 320 µg/mL (≈ 547 µM) | 86% | 1.91 |  |  |  |  | CC(C)Oc1cc(C(=O)O)cc(NC(=O)c2nc3c(s2)CN(C(C)C)CC3)c1CCC(=O)Nc1ccc(Cl)cc1

Row | solubility at 12 h, 10000 µM [1] | solubility at 12 h, 10000 µM [2] | remaining at 1 µM [3] | logD at 0.5 h [4] | bioavailability [5] | Cmax [6] | concentration at 24 h [7] | AUC [8] | SMILES
23 | 210 µg/mL (≈ 420 µM) | 250 µg/mL (≈ 500 µM) | 92% | -0.28 |  |  |  |  | CN1CCc2nc(C(=O)Nc3cc(C(=O)O)ccc3CCC(=O)Nc3ccc(Cl)cn3)sc2C1
24 | 52 µg/mL (≈ 103 µM) | 890 µg/mL (≈ 1760 µM) | 42% |  |  |  |  |  | COC(=O)c1ccc(CNC(=O)c2ccc(Cl)s2)c(NC(=O)c2nc3c(s2)CN(C)CC3)c1
25 | 3 µg/mL (≈ 5.25 µM) | 370 µg/mL (≈ 648 µM) | 93% | 1.62 |  |  |  |  | CCOc1cc(C(=O)O)cc(NC(=O)c2nc3c(s2)CN(C(C)C)CC3)c1CCC(=O)Nc1ccc(Cl)cc1
26 | 930 µg/mL (≈ 1950 µM) | 2 µg/mL (≈ 4.18 µM) | 57% | -0.12 |  |  |  |  | O=C(NCc1cccc(C(=O)O)c1NC(=O)c1nc2c(s1)COCC2)c1ccc(Cl)s1
27 | 130 µg/mL (≈ 258 µM) | 830 µg/mL (≈ 1650 µM) | 80% |  |  |  |  |  | CNC(=O)c1cccc(CNC(=O)c2ccc(Cl)s2)c1NC(=O)c1nc2c(s1)CN(C)CC2
28 | 710 µg/mL (≈ 1450 µM) | 740 µg/mL (≈ 1510 µM) | 94% |  |  |  |  |  | CN1CCc2nc(C(=O)Nc3c(CNC(=O)c4ccc(Cl)s4)cccc3C(N)=O)sc2C1
29 | < 2.4 µg/mL | 30 µg/mL (≈ 61.2 µM) | 77% |  |  |  |  |  | CN1CCc2nc(C(=O)Nc3cc(C(N)=O)ccc3CNC(=O)c3ccc(Cl)s3)sc2C1
30 | 470 µg/mL (≈ 913 µM) | 320 µg/mL (≈ 621 µM) |  |  |  |  |  |  | CN1CCc2nc(C(=O)Nc3cc(-c4nnn[nH]4)ccc3CNC(=O)c3ccc(Cl)s3)sc2C1
31 | 39 µg/mL (≈ 70 µM) | 810 µg/mL (≈ 1450 µM) | 87% | 1.15 |  |  |  |  | COc1cc(C(=O)O)cc(NC(=O)c2nc3c(s2)CN(C(C)C)CC3)c1CCC(=O)Nc1ccc(Cl)cc1
32 |  |  |  |  |  | 87 ng/mL | 26 ng/mL | 1370 ng·h/mL | CC(C)N1CCc2nc(C(=O)Nc3cc(C(=O)O)ccc3CCC(=O)Nc3ccc(Cl)cc3)sc2C1.Cl
33 | 870 µg/mL (≈ 1570 µM) | 120 µg/mL (≈ 216 µM) | 100% | 0.44 |  |  |  |  | O=C(O)c1ccc(CNC(=O)c2ccc(Cl)s2)c(NC(=O)c2nc3c(s2)CN(C(CF)CF)CC3)c1
34 |  |  |  |  |  | 25.8 ng/mL | 4 ng/mL | 247 ng·h/mL | CN1CCc2nc(C(=O)Nc3cc(C(=O)O)ccc3CNC(=O)c3ccc(Cl)s3)sc2C1.Cl
35 | 24 µg/mL (≈ 48.1 µM) | 430 µg/mL (≈ 862 µM) | 95% | 0.27 |  |  |  |  | CN1CCc2nc(C(=O)Nc3cc(C(=O)O)ccc3CCC(=O)Nc3ccc(Cl)cc3)sc2C1
36 |  |  |  |  |  | 98 ng/mL | 9.5 ng/mL | 785 ng·h/mL | CC(C)N1CCc2nc(C(=O)Nc3cc(C(=O)O)ccc3CCC(=O)Nc3ccc(Cl)cn3)sc2C1.Cl
37 | 580 µg/mL (≈ 1080 µM) | 160 µg/mL (≈ 298 µM) | 94% | 0.45 |  |  |  |  | CC(CF)N1CCc2nc(C(=O)Nc3cc(C(=O)O)ccc3CNC(=O)c3ccc(Cl)s3)sc2C1 (centres undefined)
38 |  |  |  |  |  | 95.9 ng/mL | 0.6 ng/mL | 346 ng·h/mL | CN1CCc2nc(C(=O)Nc3ccccc3CNC(=O)c3ccc(Cl)s3)sc2C1.Cl
39 | 720 µg/mL (≈ 1370 µM) | 490 µg/mL (≈ 930 µM) | 100% | 0.82 | 67% |  |  |  | CC(C)N1CCc2nc(C(=O)Nc3cc(C(=O)O)ccc3CCC(=O)Nc3ccc(Cl)cc3)sc2C1
40 | 13 µg/mL (≈ 26.5 µM) | 72 µg/mL (≈ 147 µM) | 95% |  |  |  |  |  | CN1CCc2nc(C(=O)Nc3ccc(C(=O)O)cc3CNC(=O)c3ccc(Cl)s3)sc2C1
41 | 830 µg/mL (≈ 1600 µM) | > 900 µg/mL | 67% |  |  |  |  |  | CN1CCc2nc(C(=O)Nc3cc(C(=O)N(C)C)ccc3CNC(=O)c3ccc(Cl)s3)sc2C1
42 |  |  | 53% |  |  |  |  |  | CN1CCc2nc(C(=O)Nc3ccccc3CNC(=O)c3ccc(Cl)s3)sc2C1
43 | 86 µg/mL (≈ 163 µM) | 810 µg/mL (≈ 1530 µM) | 100% | 0.23 |  |  |  |  | CC(C)N1CCc2nc(C(=O)Nc3cc(C(=O)O)ccc3CCC(=O)Nc3ccc(Cl)cn3)sc2C1

Reference: ChEMBL document CHEMBL1921766, “Orally active zwitterionic factor Xa inhibitors with long duration of action” (Bioorg Med Chem Lett, 2011)
